Source: PubChem BioAssay (Broad Institute)
Most compounds without a hit are left out; they make up all but 1.5% or so of the library.
C2C12 statin – suppressors of statin myotoxicity in C2C12 myotubes, primary screen, cell-based, single point, plate reader | AID 602340, 2012 | actives 0.78% (n = 330,000) | rescue of ATP level, % at 7.49 µM | C2C12 myotubes + simvastatin, ATP luminescence, 48 h; scaled: DMSO 0, geranylgeraniol control 100;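 active means mean ATP rescue above about 67%, or every replicate alone reaching that limit, limit read from the data, passing the limit was not always enough; inconclusive means no clear call, values can overlap the other calls; inactive means mean under the limit and some replicate under it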;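 further: myotubes were challenged with 10 µM simvastatin during compound exposure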
Cneo AK release – Cryptococcus neoformans cell lysis inducers, primary screen, AK release luminescence, single concentration | C. neoformans lysis, adenylate kinase release luminescence, 4 h; normalised: neutral wells 0, clomiphene wells 100 | actives 0.2% (n = 360,000) | lysis activity, % at 15 µM | AID 651654, 2012;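 active means mean lysis activity across replicates of at least 80%, whatever share of replicates individually reach that level; inactive means mean lysis activity below 80%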
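read-out = cell lysis signal | test system = log-phase Cryptococcus neoformans yeast cells | input = cells at 5 × 10^6 per mL | medium = fresh YPD growth medium | signal = luminescent adenylate kinase detection reagent | timing = 4 h at 37 °C static, read 1 h later | dosing = single dose | controls = Clomiphene as positive lysis control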
Mot1-301 SUMO – yeast Mot1-301 growth rescue at high temperature, primary screen, SUMOylation pathway inhibitor project, S. cerevisiae, ATP luminescence, 38.5C; S. cerevisiae Mot1-301 growth rescue; percent above DMSO median, 100 means doubled; actives 1% (n = 320,000); AID 2716, 2010; growth rescue, % at 18.8 µM;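 active means every valid replicate shows activation above 250% relative to neutral control wells; inactive means the rest, any valid replicate at or below 250%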
Yeast Mot1 SUMO – growth restoration of Mot1-301 yeast on galactose, dose response, SUMO pathway inhibitor project, whole organism, S. cerevisiae, ATP luminescence, cherry-picked samples; shares compounds with Mot1-301 SUMO; S. cerevisiae Mot1-301 galactose growth, 24 h; -100 = growth of slx-deleted rescue strain; growth activity, percent, % at 42 µM; 2,300 tested, under 10 active; AID 493004, 2010;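 active means Signal drops as the depositor expects, and the fitted half-maximal dose is no more than ten times the top valid tested dose; inconclusive means Poor fit, or a flat curve whose signal drops by 30% to 70%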;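 further: more negative values mean stronger growth rescue toward the control strain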
Each line names hits and unclear results; the compound was inactive in the other large screens (follow-up assays come after a bar, where shown).

O=C(Nc1nc(-c2ccccn2)cs1)c1ccc2c(c1)OCCO2	Mot1-301 SUMO 368.9 | Yeast Mot1 SUMO inactive
O=C(COC(=O)/C=C/c1ccco1)Nc1ncc(C(F)(F)F)cc1Cl	Mot1-301 SUMO 588.4 | Yeast Mot1 SUMO inactive
O=C(C[C@@H]1CC[C@H]2[C@@H](COC[C@H](O)CN2S(=O)(=O)c2cccc(Cl)c2)O1)Nc1ccccc1	none (no result: Mot1-301 SUMO)
COc1ccc(C(=O)Nc2ccccc2C(=O)NCCN2CCOCC2)cc1OC	Mot1-301 SUMO 424 | Yeast Mot1 SUMO inactive
COc1ccc(N2CC(C(=O)NCCc3ccc(OC)c(OC)c3)CC2=O)cc1 (configuration not stated)	none
O=C(NC1CCC1)[C@@H]1[C@@H](CO)[C@@H]2Cn3c(ccc(-c4ccccc4)c3=O)[C@H]1N2	none (no result: Mot1-301 SUMO)
Cc1noc(C)c1NC(=O)N(C)C[C@@H]1Oc2ccc(NC(=O)Nc3cccc4ccccc34)cc2CC(=O)N([C@H](C)CO)C[C@@H]1C	none (no result: Mot1-301 SUMO)
CCCC(=O)Nc1ccc2c(c1)C(=O)N(C)C[C@@H](OC)[C@H](C)CN(CC1CCCC1)[C@@H](C)CO2	none (no result: Cneo AK release, Mot1-301 SUMO)
COC(=O)C1=C(C)NC(C)=C(C(=O)OC)C1c1ccc(-c2cccc([N+](=O)[O-])c2)o1	none
Cc1ccc(N/N=C2/CCCNC2=O)cc1	Mot1-301 SUMO 527.6 | Yeast Mot1 SUMO inactive
C[C@@H]1CN([C@H](C)CO)C(=O)Cc2cc(NC(=O)NC3CCCCC3)ccc2O[C@@H]1CN(C)S(=O)(=O)c1ccccc1	none (no result: Mot1-301 SUMO)
CC(=O)NC1CCCN(O)C(=O)/C=C(\C)CCOC(=O)C(NC(C)=O)CCCN(O)C(=O)/C=C(\C)CCOC(=O)C(NC(C)=O)CCCN(O)C(=O)/C=C(\C)CCOC1=O (configuration not stated)	Mot1-301 SUMO 559 | Yeast Mot1 SUMO inactive
OC[C@@H]1[C@H](c2ccc(-c3cccnc3)cc2)[C@@H]2CN(CC3CCOCC3)CCCCN12	none (no result: C2C12 statin, Mot1-301 SUMO)
CCNC(=O)Nc1ccc2c(c1)C(=O)N(C)[C@H]1CC[C@@H](CC(=O)NCCOC)O[C@@H]1CO2	none (no result: Mot1-301 SUMO)
COc1ccc(S(=O)(=O)N(C)C[C@H]2OCCCC[C@H](C)Oc3ccc(NS(=O)(=O)c4ccc(F)cc4)cc3C(=O)N([C@H](C)CO)C[C@H]2C)cc1	none (no result: Mot1-301 SUMO)
COc1ccc(CN(CCCN2CCOCC2)S(=O)(=O)N(C)C)cc1OC	none
CCOC(=O)c1sc(NC(=O)CSc2n[nH]c(-c3ccc(Cl)cc3Cl)n2)c(C#N)c1C	Mot1-301 SUMO 459 | Yeast Mot1 SUMO inactive
CC(=O)N(C)C[C@@H]1Oc2ncc(C3=CCCC3)cc2C(=O)N([C@@H](C)CO)C[C@H]1C	none (no result: Mot1-301 SUMO)
COc1ccc(C)cc1NC(=O)CN1CCN(S(=O)(=O)c2ccc(C(C)C)cc2)CC1	none
Cn1c(CN2CCOCC2)nnc1SCC(N)=O	Mot1-301 SUMO 538.2 | Yeast Mot1 SUMO inactive
COc1ccc(/C=N/Nc2ccc(C(=O)O)cc2)c(OC)c1OC	none
CC(=O)N(CCc1ccccc1)Cc1cc2cc(C)ccc2[nH]c1=O	none
Cc1nnsc1C(=O)N1CCC(CO)(Cc2ccccc2Cl)CC1	Mot1-301 SUMO active | Yeast Mot1 SUMO inactive
CCCNC(=O)N[C@@H]1C=C[C@@H](CC(=O)NC2CCCCC2)O[C@H]1CO	none (no result: Mot1-301 SUMO)
C[C@@H]1CCCCO[C@@H](CN(C)Cc2ccccc2)[C@H](C)CN([C@H](C)CO)C(=O)c2cc(NS(=O)(=O)c3cn(C)cn3)ccc2O1	none (no result: C2C12 statin, Mot1-301 SUMO)
CCCOc1ccccc1C1NC(=O)NC(C)=C1C(=O)OCc1ccccc1 (configuration not stated)	Mot1-301 SUMO 735 | Yeast Mot1 SUMO inactive
COc1ccccc1N(CC(=O)NC(C)(C)C)C(=O)Cn1nnc(-c2ccc(C)o2)n1	none
CO[C@@H]1CN(C)C(=O)c2cc(NC(=O)C3CCC3)ccc2OC[C@@H](C)N(Cc2ccncc2)C[C@@H]1C	none (no result: Mot1-301 SUMO)
Cc1ccc(S(=O)(=O)Nc2ccc3c(c2)CC(=O)N([C@H](C)CO)C[C@H](C)[C@H](CN(C)Cc2ccc(Cl)c(Cl)c2)O3)cc1	none (no result: Mot1-301 SUMO)
Cc1cccc(N/C=C/C(=C(C#N)C#N)N(C)C)c1	none (no result: C2C12 statin, Cneo AK release)
CCCC(=O)Nc1ccc2c(c1)C(=O)N(C)C[C@H](OC)[C@H](C)CN(C(=O)c1cnccn1)[C@H](C)CO2	none (no result: Mot1-301 SUMO)
CCC(=O)N1[C@H](CO)[C@H](c2ccc(C3=CCCC3)cc2)[C@@H]1CN(C)C(C)=O	none (no result: Mot1-301 SUMO)
Clc1ccc(/C=N/c2c(-c3ccco3)nc3ccccn23)cc1	none
O=C(C[C@@H]1C=C[C@H](NC(=O)Nc2cc(F)ccc2F)[C@@H](CO)O1)NCc1ccccn1	none (no result: Mot1-301 SUMO)
CNC(=O)C[C@@H]1CC[C@H]2[C@H](COc3ccc(NC(=O)Nc4ccccc4F)cc3C(=O)N2C)O1	none (no result: Mot1-301 SUMO)
COc1cccc(C(=O)Nc2ccc3c(c2)C(=O)N(C)C[C@H](OC)[C@H](C)CN(CCc2ccccc2)[C@H](C)CO3)c1	none (no result: Mot1-301 SUMO)
COc1cccc(/C=N/n2cnc3ccccc32)c1OC	Mot1-301 SUMO 406 | Yeast Mot1 SUMO inactive
COc1ccc(S(=O)(=O)Nc2ccc3c(c2)C(=O)N([C@@H](C)CO)C[C@H](C)[C@H](CN(C)Cc2ccc(C(=O)Nc4ccccc4N)cc2)O3)cc1	none (no result: C2C12 statin, Mot1-301 SUMO)
N#CC(C#N)=C1C=CC=CN1/C(=C\c1ccccc1)C(=O)c1cccs1	none (no result: C2C12 statin, Cneo AK release)
NC(=S)N/N=C/c1cccc(O)c1O	Mot1-301 SUMO 630 (no result: C2C12 statin, Cneo AK release) | Yeast Mot1 SUMO inactive
COC(=O)c1sccc1NC(=S)N1CCCCC1	Mot1-301 SUMO active | Yeast Mot1 SUMO inactive
S=C(NCCN1CCCCC1)Nc1ccccc1	none (no result: Cneo AK release)
CC(C)(C)NC(=O)CC1C(=O)NCCN1Cc1c(F)cccc1Cl (configuration not stated)	Mot1-301 SUMO 836 (no result: C2C12 statin, Cneo AK release) | Yeast Mot1 SUMO inactive
O=C(Nc1c(C(=O)N2CCOCC2)cnn1-c1ccccc1)c1ccc([N+](=O)[O-])cc1	none
O=C(N[C@@H]1CC[C@@H](CCNS(=O)(=O)c2ccc(F)cc2)O[C@H]1CO)c1cnccn1	none (no result: Mot1-301 SUMO)
O=C(/C=C/c1cccc([N+](=O)[O-])c1)c1cccs1	none
COc1ccc(NC(=O)C2CCN(c3cc(C)nc(-c4ccccc4)n3)CC2)cc1	Mot1-301 SUMO active | Yeast Mot1 SUMO inactive
COc1ccccc1CC(=O)N1CCN(S(=O)(=O)c2ccccc2)CC1	Mot1-301 SUMO 383 | Yeast Mot1 SUMO inactive
CC(C)(C)c1cc[n+](-c2nc([O-])sc2C=O)cc1	none (no result: C2C12 statin, Cneo AK release)
O=C(Nc1ccccc1F)N1CCCCN2[C@H](CO)[C@@H](c3ccc(C4=CCCCC4)cc3)[C@H]2C1	none (no result: C2C12 statin, Mot1-301 SUMO)
O=C(N/N=C/c1ccccc1)c1[nH]c2ccc(Br)cc2c1-c1ccccc1	Mot1-301 SUMO 490.8 (no result: C2C12 statin, Cneo AK release) | Yeast Mot1 SUMO inactive
C[C@H](CO)N1C[C@H](C)[C@@H](CN(C)CC2CCCCC2)OCCCC[C@H](C)Oc2ccc(N(C)C)cc2C1=O	none (no result: Mot1-301 SUMO)
CCCC[C@@H]1CNC(=S)N1CCc1cccc(F)c1	none
CCOC(=O)Cn1c(=O)oc2cc(S(=O)(=O)NC(C)(C)CC)ccc21	Mot1-301 SUMO 643 | Yeast Mot1 SUMO inactive
Cc1ccc(C(=O)NCCc2csc(-c3cccnc3)n2)cc1	none
